According to publication PMC3609949 (Journal of the American Chemical Society, 2013):
Where a SMILES comes first, the peptide text is derived from it. The star is where a group is joined. X1 = CC[C@@]1(OC(=O)CCCS*)C(=O)OCc2c1cc1n(c2=O)Cc2cc3ccccc3nc2-1

Assay: TEM imaging of self-assembled nanostructures in water
Type: physicochemical
Settings: 50 μM in water, stained with 2% uranyl acetate
Outline: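 Negative-stain TEM using 2% aqueous uranyl acetate to enhance contrast. Most stained samples were imaged at 50 μM. Some other images were taken at 1 mM, and one panel is listed at both 50 μM and 100 μM. Filament widths are given as value ± spread.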

SMILES: CC[C@H](C)[C@H](NC(=O)[C@H](CCC(N)=O)NC(=O)[C@@H](NC(=O)CNC(=O)[C@H](CSSCCCC(=O)O[C@]1(CC)C(=O)OCc2c1cc1n(c2=O)Cc2cc3ccccc3nc2-1)NC(C)=O)C(C)C)C(=O)N[C@H](C(=O)N[C@@H](Cc1ccc(O)cc1)C(=O)N[C@@H](CCCCN)C(=O)N[C@@H](CCCCN)C(N)=O)C(C)C [mCPT-buSS-Tau] (Ac-C(X1)GVQIVYKK-NH2; N-terminus and C-terminus assumed)
- width of self-assembled filaments/nanotubes: 6.7 ± 1 nm
